Consider 3 compounds from ChEMBL document CHEMBL2311479, “Remarkable stabilization of antiparallel DNA triplexes by strong stacking effects of consecutively modified nucleobases containing thiocarbonyl groups” (Bioorg Med Chem Lett, 2013).

Assay [1] in a line: Binding affinity to HP duplex DNA 1 (unknown origin) containing c-Myc P2 promoter sequence incubated for 12 hrs at 37 degC in presence of 50 mM pH 7.2 HEPES buffer containing 10 mM MgCl2, 100 mM NaCl and 10% sucrose.
Assay [2] can be described thus: Binding affinity to fluorescently-labeled mismatched HP duplex DNA 8 (unknown origin) containing HIV2 nef gene assessed as formation of stable triplexes at 100 uM incubated for 12 hrs at 37 degC in presence of 50 mM pH 7.2 HEPES buffer containing 10 mM MgCl2, 100 mM NaCl and 10% sucrose by gel mobility shift assay. An outline of the steps: (§1)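 Triplex formation by gel shift. Oligonucleotide at 100 µM was mixed with fluorescently labeled hairpin duplex at 40 nM in 50 mM HEPES (pH 7.2), 10 mM MgCl2, 100 mM NaCl and 10% sucrose for 12 h at 37 °C. Complexes were resolved on a 15% nondenaturing polyacrylamide gel.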

Assay [3] in a line: Binding affinity to fluorescently-labeled mismatched HP duplex DNA 5 (unknown origin) containing HIV2 nef gene assessed as formation of stable triplexes at 100 uM incubated for 12 hrs at 37 degC in presence of 50 mM pH 7.2 HEPES buffer containing 10 mM MgCl2, 100 mM NaCl and 10% sucrose by gel mobility shift assay. An outline of the steps:
as §1

The nature of assay [4]: Binding affinity to fluorescently-labeled mismatched HP duplex DNA 4 (unknown origin) containing HIV2 nef gene assessed as formation of stable triplexes at 100 uM incubated for 12 hrs at 37 degC in presence of 50 mM pH 7.2 HEPES buffer containing 10 mM MgCl2, 100 mM NaCl and 10% sucrose by gel mobility shift assay. An outline of the steps:
as §1

Assay [5] is described as follows: Binding affinity to fluorescently-labeled mismatched HP duplex DNA 6 (unknown origin) containing HIV2 nef gene assessed as formation of stable triplexes at 100 uM incubated for 12 hrs at 37 degC in presence of 50 mM pH 7.2 HEPES buffer containing 10 mM MgCl2, 100 mM NaCl and 10% sucrose by gel mobility shift assay. An outline of the steps: as §1
A short description of assay [6]: Binding affinity to fluorescently-labeled mismatched HP duplex DNA 7 (unknown origin) containing HIV2 nef gene assessed as formation of stable triplexes at 100 uM incubated for 12 hrs at 37 degC in presence of 50 mM pH 7.2 HEPES buffer containing 10 mM MgCl2, 100 mM NaCl and 10% sucrose by gel mobility shift assay. An outline of the steps: as §1
Assay [7] can be described thus: Binding affinity to fluorescently-labeled HP duplex DNA 2 (unknown origin) containing HIV2 nef gene assessed as formation of stable triplexes at 40 uM by gel mobility shift assay.
Assay [8] is described as follows: Binding affinity to HP duplex DNA 2 (unknown origin) containing HIV2 nef gene sequence incubated for 12 hrs at 37 degC in presence of 50 mM pH 7.2 HEPES buffer containing 10 mM MgCl2, 100 mM NaCl and 10% sucrose. An outline of the steps:
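Oligonucleotide binding to a 5'-FAM-labeled hairpin duplex bearing the HIV2 nef sequence. Incubation was 12 h at 37 °C in 50 mM HEPES (pH 7.2) with 10 mM MgCl2, 100 mM NaCl and 10% sucrose. Kd reported in µM.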

A short description of assay [9]: Binding affinity to fluorescently-labeled HP duplex DNA 2 (unknown origin) containing HIV2 nef gene assessed as formation of stable triplexes at 100 uM incubated for 12 hrs at 37 degC in presence of 50 mM pH 7.2 HEPES buffer containing 10 mM MgCl2, 100 mM NaCl and 10% sucrose by gel mobility shift assay. The method, boiled down: as §1
Assay [10] in a line: Binding affinity to fluorescently-labeled HP duplex DNA 2 (unknown origin) containing HIV2 nef gene assessed as formation of stable triplexes at 40 uM in presence of 40 uM RNA 1 (5'-CACCACCACCACC-3') by gel mobility shift assay.
Assay [11] is described as follows: Binding affinity to fluorescently-labeled mismatched HP duplex DNA 3 (unknown origin) containing HIV2 nef gene assessed as formation of stable triplexes at 100 uM incubated for 12 hrs at 37 degC in presence of 50 mM pH 7.2 HEPES buffer containing 10 mM MgCl2, 100 mM NaCl and 10% sucrose by gel mobility shift assay. An outline of the steps:
as §1

The nature of assay [12]: Binding affinity to HP duplex DNA 2 (unknown origin) containing HIV2 nef gene sequence incubated for 12 hrs at 37 degC in presence of 50 mM pH 7.2 HEPES buffer containing 10 mM MgCl2, 100 mM KCl and 10% sucrose.

pKd: −log10 of the molar value. The source made the active and inactive calls. No cut-off for these calls is given here.

As for `Cc1cn([C@H]2C[C@H](OP(=O)(O)OC[C@H]3O[C@@H](n4cnc5c(=S)[nH]c(N)nc54)C[C@@H]3OP(=O)(O)OC[C@H]3O[C@@H](n4cnc5c(=S)[nH]c(N)nc54)C[C@@H]3OP(=O)(O)OC[C@H]3O[C@@H](n4cnc5c(=S)[nH]c(N)nc54)C[C@@H]3OP(=O)(O)OC[C@H]3O[C@@H](n4cc(C)c(=S)[nH]c4=O)C[C@@H]3OP(=O)(O)OC[C@H]3O[C@@H](n4cnc5c(=S)[nH]c(N)nc54)C[C@@H]3OP(=O)(O)OC[C@H]3O[C@@H](n4cnc5c(=S)[nH]c(N)nc54)C[C@@H]3OP(=O)(O)OC[C@H]3O[C@@H](n4cnc5c(=S)[nH]c(N)nc54)C[C@@H]3OP(=O)(O)OC[C@H]3O[C@@H](n4cc(C)c(=S)[nH]c4=O)C[C@@H]3OP(=O)(O)OC[C@H]3O[C@@H](n4cnc5c(=S)[nH]c(N)nc54)C[C@@H]3OP(=O)(O)OC[C@H]3O[C@@H](n4cnc5c(=O)[nH]c(N)nc54)[C@H](O)[C@@H]3O)[C@@H](CO)O2)c(=O)[nH]c1=S`, the pKd (usually the negative decadic logarithm of the Kd, by convention in mol/L) in assay [1] is 6.17.
Still for that read-out and setting: then `Cc1cn([C@H]2C[C@H](OP(=O)(O)OC[C@H]3O[C@@H](n4cnc5c(=S)[nH]c(N)nc54)C[C@@H]3OP(=O)(O)OC[C@H]3O[C@@H](n4cnc5c(=S)[nH]c(N)nc54)C[C@@H]3OP(=O)(O)OC[C@H]3O[C@@H](n4cnc5c(=S)[nH]c(N)nc54)C[C@@H]3OP(=O)(O)OC[C@H]3O[C@@H](n4cc(C)c(=O)[nH]c4=O)C[C@@H]3OP(=O)(O)OC[C@H]3O[C@@H](n4cnc5c(=S)[nH]c(N)nc54)C[C@@H]3OP(=O)(O)OC[C@H]3O[C@@H](n4cnc5c(=S)[nH]c(N)nc54)C[C@@H]3OP(=O)(O)OC[C@H]3O[C@@H](n4cnc5c(=S)[nH]c(N)nc54)C[C@@H]3OP(=O)(O)OC[C@H]3O[C@@H](n4cc(C)c(=O)[nH]c4=O)C[C@@H]3OP(=O)(O)OC[C@H]3O[C@@H](n4cnc5c(=S)[nH]c(N)nc54)C[C@@H]3OP(=O)(O)OC[C@H]3O[C@@H](n4cnc5c(=O)[nH]c(N)nc54)[C@H](O)[C@@H]3O)[C@@H](CO)O2)c(=O)[nH]c1=O`, with 5.14.
As to `Cc1cn([C@H]2C[C@H](OP(=O)(O)OC[C@H]3O[C@@H](n4cnc5c(=O)[nH]c(N)nc54)[C@H](O)[C@@H]3O)[C@@H](COP(=O)(O)O[C@H]3C[C@H](n4cnc5c(=S)[nH]c(N)nc54)O[C@@H]3COP(=O)(O)O[C@H]3C[C@H](n4cnc5c(=S)[nH]c(N)nc54)O[C@@H]3COP(=O)(O)O[C@H]3C[C@H](n4cc(C)c(=S)[nH]c4=O)O[C@@H]3COP(=O)(O)O[C@H]3C[C@H](n4cnc5c(=S)[nH]c(N)nc54)O[C@@H]3COP(=O)(O)O[C@H]3C[C@H](n4cnc5c(=S)[nH]c(N)nc54)O[C@@H]3COP(=O)(O)O[C@H]3C[C@H](n4cc(C)c(=S)[nH]c4=O)O[C@@H]3COP(=O)(O)O[C@H]3C[C@H](n4cnc5c(=S)[nH]c(N)nc54)O[C@@H]3COP(=O)(O)O[C@H]3C[C@H](n4cnc5c(=S)[nH]c(N)nc54)O[C@@H]3COP(=O)(O)O[C@H]3C[C@H](n4cc(C)c(=S)[nH]c4=O)O[C@@H]3COP(=O)(O)O[C@H]3C[C@H](n4cnc5c(=S)[nH]c(N)nc54)O[C@@H]3COP(=O)(O)O[C@H]3C[C@H](n4cnc5c(=S)[nH]c(N)nc54)O[C@@H]3CO)O2)c(=O)[nH]c1=O`, the pKd was less than 4.00 in assay [2], 6.40 in assay [8] and 6.70 in assay [12]. Also, the result in [3], in [4], in assay [5], in [6] and in assay [11] was inactive. Further, the outcome in [7], in assay [9] and in assay [10] was Active.
